Assay results: publication PMC8419008 (Structure (London, England : 1993), 2021)
Residue numbers refer to the chain shown, from its start. Entries after “also recorded” stand apart in the source; their conditions may differ.

What was measured:
[1] = biological target: T1, PHA7 (PLEKHA7 PH domain, wild-type) (Homo sapiens, UniProt Q6IQ23); experiment: 1H/15N HSQC NMR chemical shift perturbation of 15N-labeled PHA7; assay type: binding; details: 15°C; for NMR spectral perturbation / binding of PHA7: soluble or short-chain ligand, 1.5 molar equivalents; for NMR spectral change of PHA7 on incubation with nanodiscs: 1.5 molar equivalents of nanodiscs, 100% diC16-PC or 10% molar diC16-PIP
T1 sequence (Q6IQ23 164-285): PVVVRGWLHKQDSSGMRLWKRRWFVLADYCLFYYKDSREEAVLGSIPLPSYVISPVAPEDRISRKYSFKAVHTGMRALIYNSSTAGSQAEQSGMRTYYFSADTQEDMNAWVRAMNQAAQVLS
In short: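 Human PLEKHA7 PH domain expressed as a GST fusion in E. coli BL21 in M9 with (15NH4)2SO4, then cleaved with HRV 3C, purified by cation exchange and gel filtration. Added directly to preformed MSP1D1Δh5 nanodiscs (100% diC16-PC, or 9/1 diC16-PC with diC16-PI(3,4,5)P3, -PI(4,5)P2 or -PI(3,4)P2). Read-out: 1H/15N chemical shift perturbations.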

PHA7 (PLEKHA7 PH domain) = biological target: T2, PHA7 (PLEKHA7 PH domain) (Homo sapiens, UniProt Q6IQ23); experiment: Liposome co-sedimentation assay; assay type: binding; details: pure diC16-PC liposomes or liposomes containing 10% molar diC16-PIP; SDS-PAGE
T2 sequence (Q6IQ23 164-285): T1 sequence (Q6IQ23 164-285)
In short: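 Small unilamellar vesicles made by bath sonication until translucent, from 100% diC16-PC or 9/1 diC16-PC/diC16-PI(4,5)P2 at 3 mg/mL. 200 uL vesicles mixed with 20 uM PH domain solution, 2 h at room temperature. Airfuge spin at 91,000 rpm for 20 h; supernatant and pellet analysed by SDS-PAGE.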

[2] = biological target: T3, PLEKHA7 PH domain (PHA7, wild-type) (Homo sapiens, UniProt Q6IQ23); experiment: ITC titration of wild-type PHA7 with soluble IP headgroups or PIP nanodiscs; details: read-out: ITC Kd, PHA7; soluble IP headgroups; 23°C; single-site binding model; average of triplicate
T3 sequence (Q6IQ23 164-285): T1 sequence (Q6IQ23 164-285)

[3] = biological target: T4, PHA7-D175K (PLEKHA7 PH domain mutant) (Homo sapiens, UniProt Q6IQ23, D175K); experiment: ITC titration of mutant PHA7-D175K with soluble IP headgroups or PIP nanodiscs; assay type: binding; details: soluble IP headgroups; for Kd: read-out: ITC Kd, PHA7-D175K, 23°C, single-site binding model, average of triplicate; for greater affinity of PHA7-D175K compared to wild-type: ITC
T4 sequence (Q6IQ23 164-285 D175K): T1 sequence (Q6IQ23 164-285) with D12K
In short: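 ITC run at 23°C in 15 mM Tris pH 7.6, 70 mM NaCl, 0.5 mM TCEP. Cell held 50 μM protein; syringe held 0.5 mM soluble IP headgroup. Protein concentration was set by A280. Integrated heats were fitted to a single-site binding model to obtain dissociation constants.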

Compound | co-sedimentation of PHA7 with liposomes (PHA7 (PLEKHA7 PH domain)) | NMR spectral change of PHA7 on incubation with nanodiscs [1] | Kd [2] [µM] | Kd [3] [µM] | greater affinity of PHA7-D175K compared to wild-type [3] | NMR spectral perturbation / binding of PHA7 [1]
CCCCCCCC(=O)OC[C@H](COP(=O)(O)OC1[C@H](O)[C@H](O)C(O)[C@H](O)[C@H]1O)OC(=O)CCCCCCC (stereo partly drawn) [diC8-PI] | – | – | – | – | – | no perturbations; also recorded: does not bind
O=P(O)(O)OC1[C@H](O)[C@H](OP(=O)(O)O)C(OP(=O)(O)O)[C@H](OP(=O)(O)O)[C@H]1O (stereo partly drawn) [IP(3,4,5)P3, inositol (1,3,4,5) tetraphosphate] | – | – | 30.1 ± 2.3 | 3.5 ± 0.5 | nine-fold | weak binding interaction with fast exchange binding dynamics
O=P(O)(O)O[C@@H]1[C@H](O)[C@H](O)[C@@H](OP(=O)(O)O)[C@H](OP(=O)(O)O)[C@H]1O [IP(4,5)P2, inositol (1,4,5) triphosphate] | – | – | 30.5 ± 0.6 | 10.7 ± 0.2 | three-fold | –

Continued, in another order:

co-sedimentation of PHA7 with liposomes (PHA7 (PLEKHA7 PH domain)) | NMR spectral change of PHA7 on incubation with nanodiscs [1] | Kd [2] [µM] | Kd [3] [µM] | greater affinity of PHA7-D175K compared to wild-type [3] | Compound | NMR spectral perturbation / binding of PHA7 [1]
abundant co-sedimentation | effectively obliterated | – | – | – | phosphatidyl inositol (3,4,5) triphosphate [PI(3,4,5)P3] | –
does not sediment | no detectable NMR spectral changes | – | – | – | CCCCCCCCCCCCCCCC(=O)OC[C@H](COP(=O)([O-])OCC[N+](C)(C)C)OC(=O)CCCCCCCCCCCCCCC [diC16-PC, dipalmitoyl-phosphatidyl-choline] | –
